From PubChem BioAssay AID504382 (The Scripps Research Institute Molecular Screening Center, 2011)
Screen size: about 2,500 compounds; about 460 (18%) were called active. The list is a sample of the results. Values without a mark were called inactive.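 The calls were made as follows: active = mean activation above a cutoff of low control average plus 3 SD from the earlier screen (cut at about 12% in these data); inactive = the rest.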

Experiment: IANBD-channel fluorescence artefacts in buffer – biochemical, artefact control for cardiac RTF calcium sensitizer project, confirmation (AID 504382)
Details: IANBD fluorescence interference counterscreen, EC20 Ca2+, at 7.2 µM, hits give high values, scaled: EC20 calcium 0, EC100 calcium 100
Procedure, shortened: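 Medium: MOPS buffer, 190 mM, with KCl, MgCl2, EGTA, NTA, DTT, pH 7.20; Dosing: one dose of 7.2 µM, 0.7% DMSO; Probe or stimulus: calcium at EC20 level, 0.472 mM final; Incubation: 15 min, 25 °C; Evaluation: compound fluorescence interference relative to control well signal range; Signal: fluorescence, 480/540 nm.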
For `Cc1cc(N/C=C\c2nnnn2-c2ccc(F)cc2)no1`, the fluorescence artifact activation was 233% (active).
Compound `O=C(COc1ccccc1)NC(=S)Nc1cccc(NC(=O)c2ccccc2Cl)c1` has a fluorescence artifact activation of 0.01%.
For `Cc1ccccc1C1CC(=O)Oc2cc(O)ccc21` (stereo unspecified), the fluorescence artifact activation was 0.19%.
`CCCN1CCc2c(sc(NC(=S)NC(=O)c3ccccc3)c2C#N)C1` gave a fluorescence artifact activation of 11.1%.
For `COc1ccc(Cl)cc1NC(=O)CN(C)C(=O)COc1ccccc1F`, the fluorescence artifact activation was 0.35%.
Work on `O=C(C1=C(O)C(=O)N(CCN2CCOCC2)C1c1ccc([N+](=O)[O-])cc1)c1cccs1` (stereo unspecified) yielded a fluorescence artifact activation of 10.2%.
For `Nc1nc2ccccc2n1CCOc1ccc(Br)cc1`, the fluorescence artifact activation was 0.41%.
With `O=C(Nc1cc2c(cc1Br)OCCCO2)c1cccnc1` the fluorescence artifact activation was -0.06%.
`CSC1=NSC2=NC(=O)/C(=C/c3coc4ccccc4c3=O)C(=N)N12` showed a fluorescence artifact activation of 0.27%.
For `CC(C(=O)c1ccc(Br)cc1)[n+]1cccc2ccccc21` (stereo unspecified), the fluorescence artifact activation was 11.8% (active).
In the case of `Cc1ccc(C)c(C(=O)CSc2n[nH]c(C(C)C)n2)c1`, the fluorescence artifact activation is reported as 18.7% (active).
Compound `Cc1ccc(-c2nc(NC(=O)CSc3cc(C)c4ccccc4n3)ns2)cc1` has a fluorescence artifact activation of 0.03%.
For `Cc1ccc(S(=O)(=O)N2CC(C(=O)O)=CC[C@H]2c2ccc(Cl)cc2)cc1`, the fluorescence artifact activation was 0.03%.
In the case of `O=C(CO/N=C/c1ccccc1OC(F)F)NCc1cccs1`, the fluorescence artifact activation is reported as 16.6% (active).
`CC1CN/C(=C\C(=O)c2ccc(Br)cc2)C(=O)N1` (stereo unspecified) showed a fluorescence artifact activation of -0.09%.
`COc1ccc(CN(Cc2cccn2C)S(=O)(=O)c2ccccc2)cc1` showed a fluorescence artifact activation of 0.19%.
In the case of `COc1ccccc1/C=C/C=C1\Oc2c(ccc(O)c2CN(C)C)C1=O`, the fluorescence artifact activation is reported as 5.64%.
In the case of `Nc1ccc(-c2c3ccc(=O)cc-3oc3cc(O)ccc23)cc1C(=O)O`, the fluorescence artifact activation is reported as -0.02%.
In the case of `O=C(Nc1nc2c(s1)CN(Cc1ccccc1)CC2)c1cccc(S(=O)(=O)N2CCc3ccccc32)c1`, the fluorescence artifact activation is reported as -0.03%.
For `CCOc1cc(C2C(C#N)=C(N)OC(C)=C2C(C)=O)cc(Br)c1O` (stereo unspecified), the fluorescence artifact activation was 37.6% (active).
Compound `CCOC(=O)C1CCCN(C2=NC(=O)/C(=C/c3ccc(O)c(OC)c3)S2)C1` (stereo unspecified) has a fluorescence artifact activation of 0.04%.
For `O=C(CCN1C(=O)/C(=C/c2cccs2)SC1=S)NNC(=O)c1cccc(O)c1`, the fluorescence artifact activation was -0.08%.
With `O=C(Nc1ccc2c(c1)OCO2)c1ccc2c(c1)OCO2` the fluorescence artifact activation was 8.95%.
Compound `O=C(CN1C(=O)c2ccccc2C1=O)NCc1ccc(N2CCOCC2)cc1` has a fluorescence artifact activation of 1.1%.
Compound `N#C/C(=C/c1ccc(N2CCOCC2)o1)c1nc2ccccc2[nH]1` has a fluorescence artifact activation of 0.08%.
With `COCCOC(=O)/C(=C/c1ccc(OC(=O)c2ccccc2)cc1)C(C)=O` the fluorescence artifact activation was 4.54%.
Work on `Cc1cccc(C)c1OCC(C)N` (stereo unspecified) yielded a fluorescence artifact activation of 4.83%.
In the case of `O=C(/C=C/c1cccc(F)c1)Nc1cc(S(=O)(=O)N2CCOCC2)ccc1N1CCCC1`, the fluorescence artifact activation is reported as 0.02%.
Work on `COc1ccc(C(=O)OC/C(O)=C(\C#N)c2nc3ccccc3[nH]2)cc1S(=O)(=O)N1CCOCC1` yielded a fluorescence artifact activation of 0.13%.
For `COc1ccc(S(=O)(=O)N(CC(C)C)C2CCS(=O)(=O)C2)cc1OC` (stereo unspecified), the fluorescence artifact activation was 2.69%.
Work on `CCOc1ccc(S(=O)(=O)n2ccnc2)c2ccccc12` yielded a fluorescence artifact activation of 2.67%.
`C=CCn1c(COc2cccc(C)c2)nnc1SCn1nnc2ccccc2c1=O` showed a fluorescence artifact activation of 0.03%.
For `O=C1S/C(=C\c2ccc(N3CCOCC3)o2)C(=O)N1Cc1ccc(F)cc1`, the fluorescence artifact activation was -0.07%.
Work on `O=[N+]([O-])c1cc(-c2ccn[nH]2)ccc1Cl` yielded a fluorescence artifact activation of -0.08%.
With `O=C(O)CCCN1C(=O)/C(=C/c2cn(-c3ccccc3)nc2-c2cccs2)SC1=S` the fluorescence artifact activation was 54.1% (active).
`COc1cc(/C=C/C(O)=C/C(=O)/C=C/c2ccc(O)cc2)ccc1O` showed a fluorescence artifact activation of 0.51%.
For `NC(=O)CC(NC(=O)Cc1ccc(Cl)cc1)c1ccc(N2CCN(c3ccccn3)CC2)c([N+](=O)[O-])c1` (stereo unspecified), the fluorescence artifact activation was 51.4% (active).
Compound `COc1ccc(/C=C/C(=O)NC(=S)Nc2ccc(C(=O)O)cc2)cc1` has a fluorescence artifact activation of 6.95%.
With `CCCCN1C(=O)/C(=C/C=C2/CC(C)(C)CN2C)SC1=S` the fluorescence artifact activation was -0.02%.
Compound `CN(C)c1ccc(/C=C2\SC(=S)N(Nc3ncc(C(F)(F)F)cc3Cl)C2=O)cc1` has a fluorescence artifact activation of 1.93%.
Compound `CCN(CC(=O)Nc1ccccc1C(F)(F)F)C(=O)c1ccc(-n2nc(C)c(CCC(=O)OC)c2C)cc1` has a fluorescence artifact activation of 8.41%.
For `CCc1ccc(/C=C2/C(=O)N(C)C(=S)N2CC(=O)OC)s1`, the fluorescence artifact activation was 2.56%.
In the case of `O=C(CN1C(=O)c2ccccc2C1=O)N1CCN=C1c1ccccc1`, the fluorescence artifact activation is reported as 19.8% (active).
`Cc1cc(C)c(/C=C2\C(=O)Nc3ccccc32)[nH]1` gave a fluorescence artifact activation of 4.55%.
`CCNC(=O)NNC(=O)C1CC(c2cccs2)=NO1` (stereo unspecified) showed a fluorescence artifact activation of 0%.
For `Cc1ccccc1NC(=S)Nc1ccc(Br)cc1`, the fluorescence artifact activation was -0.08%.
